Test results published in paper PMC2709241 (Archives of biochemistry and biophysics, 2008).
Where a chain is given by its changes, count along the chain named. Like-named read-outs stand apart in the source and are kept apart here.

Tests used:
wild-type human MDD = target: T1, wild-type human MDD (Homo sapiens, UniProt P53602); assay: TNP-ATP fluorescence titration, Scatchard analysis, wild-type human MDD; type: binding
T1 sequence (P53602 1-400): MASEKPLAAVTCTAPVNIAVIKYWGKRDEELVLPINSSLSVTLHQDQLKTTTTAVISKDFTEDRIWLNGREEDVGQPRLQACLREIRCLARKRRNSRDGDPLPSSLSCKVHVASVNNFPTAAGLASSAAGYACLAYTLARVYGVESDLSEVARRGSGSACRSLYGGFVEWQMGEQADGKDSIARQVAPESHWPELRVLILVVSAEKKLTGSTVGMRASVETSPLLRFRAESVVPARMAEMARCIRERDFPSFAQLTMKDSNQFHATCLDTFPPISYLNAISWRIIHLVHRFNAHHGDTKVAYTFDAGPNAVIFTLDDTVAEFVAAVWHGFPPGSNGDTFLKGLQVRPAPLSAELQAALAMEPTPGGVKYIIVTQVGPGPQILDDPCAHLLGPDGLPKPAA
How it was run: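 Purified His6-tagged enzyme, wild type or mutant, was held at a fixed concentration while TNP-ATP was titrated in at 25°C. Buffer: 50 mM Tris-Cl pH 7.0, 0.5 mM MgCl2, 1 mM DTT. TNP-ATP was quantified at A409 (ε 26 400 M-1 cm-1). Excitation was 409 nm; peak emission (530–538 nm) was corrected for free probe in buffer alone. Scatchard analysis: Kd from slope; n per 44 kDa subunit from x-intercept.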

N17A mutant human MDD = target: T2, N17A mutant human MDD (Homo sapiens, UniProt P53602, N17A); assay: Steady-state kinetics of N17A human MDD; type: biochemical; conditions: for Km: N17A
T2 sequence (P53602 1-400 N17A): T1 sequence (P53602 1-400) with N17A
How it was run: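 N17A mutant, made by QuikChange PCR, was expressed and Ni-Sepharose purified as for the wild type. Started with mevalonate diphosphate; substrate varied; Michaelis-Menten fit. Km(ATP) was measured with RS-MVPP raised to 8.8 mM.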

S162A mutant human MDD = target: T3, S162A mutant human MDD (Homo sapiens, UniProt P53602, S162A); assay: Steady-state kinetics of S162A human MDD; type: biochemical
T3 sequence (P53602 1-400 S162A): T1 sequence (P53602 1-400) with S162A
How it was run: (§1)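 His6-tagged human enzyme from E. coli BL21(DE3) was Ni-Sepharose purified and quantified by Bradford. Spectrophotometric assay at 30°C: ADP formation coupled through pyruvate kinase/lactate dehydrogenase (4 U) to NADH oxidation, with A340 decrease followed. Started with mevalonate diphosphate; substrate varied; Michaelis-Menten fit.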

[1] = target: T4, wild-type C-his tagged human MDD (Homo sapiens, UniProt P53602); assay: Steady-state kinetics of wild-type; type: biochemical
T4 sequence (P53602 1-400): T1 sequence (P53602 1-400)
How it was run: as §1

N-his tagged human MDD = target: T5, N-his tagged human MDD (Homo sapiens, UniProt P53602); assay: Steady-state kinetics of N-his tagged human MDD; type: biochemical; conditions: N-his tagged enzyme
T5 sequence (P53602 1-400): T1 sequence (P53602 1-400)
How it was run: as §1

In the case of `Nc1ncnc2c1ncn2[C@@H]1O[C@H](COP(=O)(O)OP(=O)(O)OP(=O)(O)O)[C@H]2OC3(O[C@H]21)C([N+](=O)[O-])=CC(=[N+]([O-])[O-])C=C3[N+](=O)[O-]` (stereo partly shown) [TNP-ATP, 2’(3’)-O-(2,4,6-Trinitrophenyl)adenosine-5’-triphosphate], the Kd (wild-type human MDD) is reported as 550 nM and the “n (binding stoichiometry)” value (wild-type human MDD; WT, binding sites per 44 kDa subunit) is reported as 0.77.
`Nc1ncnc2c1ncn2[C@@H]1O[C@H](COP(=O)(O)OP(=O)(O)OP(=O)(O)O)[C@@H](O)[C@H]1O` [ATP] was tested, and the Km (N17A mutant human MDD; read-out: Km(ATP), elevated RS-MVPP (8.8 mM)) was 7700 ± 1200 µM, the Km (S162A mutant human MDD; read-out: Km(ATP)) was 4900 ± 1300 µM and the Km ([1]; read-out: Km(ATP), WT C-his, 30°C, pH 7.0) was 690 ± 70 µM. The Km (N-his tagged human MDD; read-out: Km(ATP)) was 1700 µM.
With `C[C@@](O)(CCOP(=O)(O)OP(=O)(O)O)CC(=O)O` [MVAPP, mevalonate 5-diphosphate] the “Fold Inflation of Km for mevalonate diphosphate, N17A vs WT” value (N17A mutant human MDD; N17A vs WT, listed as R,S-MVAPP) was 14.7 fold, the Km (N17A mutant human MDD; read-out: Km(R,S-MVAPP), Table 4) was 425 ± 74 µM and the Km (N17A mutant human MDD; read-out: Km(RS-MVPP), elevated ATP (20 mM) and MgCl2 (22mM)) was 425 ± 74 µM. The Km (S162A mutant human MDD; read-out: Km(RS-MVPP)) was 126 ± 6.4 µM, the Km ([1]; read-out: Km(R,S-MVAPP), WT, Table 4) was 28.9 ± 3.3 µM and the Km ([1]; read-out: Km(RS-MVPP), WT C-his, 30°C, pH 7.0) was 28.9 ± 3.3 µM. For the same compound, the Km (N-his tagged human MDD; read-out: Km(RS-MVPP)) was 42.1 µM.
